Here are results for eleven compounds from ChEMBL document CHEMBL1127475, “Novel amidine-containing peptidyl phosphonates as irreversible inhibitors for blood coagulation and related serine proteases” (J Med Chem, 1994).

Calls of active or inactive are those of the source. No cut-off for these calls is given here.

In the first assay the target is T1, Serine protease 1 (Bos taurus) (UniProt P00760).
T1 sequence (whole entry): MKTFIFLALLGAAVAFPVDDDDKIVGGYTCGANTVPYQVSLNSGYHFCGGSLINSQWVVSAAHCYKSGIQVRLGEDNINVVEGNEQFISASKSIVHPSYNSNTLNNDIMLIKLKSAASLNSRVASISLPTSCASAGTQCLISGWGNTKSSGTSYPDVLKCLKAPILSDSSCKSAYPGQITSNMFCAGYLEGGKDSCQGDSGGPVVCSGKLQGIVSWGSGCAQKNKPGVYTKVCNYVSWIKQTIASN
The assay can be described thus: The compound was measured for inhibitory activity against bovine trypsin; NI=No inhibition. The essentials: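 Irreversible inactivation by incubation: enzyme (0.03–2.3 µM) mixed with inhibitor (1.7–420 µM, added in Me2SO, 8–12% final) in 0.1 M Hepes, 0.01 M CaCl2, pH 7.5, at 25 °C. Aliquots were taken over time and residual activity read with Z-Phe-Gly-Arg-NA (100–120 µM) at 410 nm. kobs came from ln v0/vt vs time, and kobs/[I] from the average of duplicate or triplicate runs.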
With `CCOP(=O)(OCC)[C@H](Cc1ccc(C(=N)N)cc1)NC(=O)[C@@H]1CCCN1C(=O)OCc1ccccc1`, the “K obs / 1” value is “inactive”.

Another assay concerns the target T2, Coagulation factor XII (Homo sapiens) (UniProt P00748).
T2 sequence (whole entry): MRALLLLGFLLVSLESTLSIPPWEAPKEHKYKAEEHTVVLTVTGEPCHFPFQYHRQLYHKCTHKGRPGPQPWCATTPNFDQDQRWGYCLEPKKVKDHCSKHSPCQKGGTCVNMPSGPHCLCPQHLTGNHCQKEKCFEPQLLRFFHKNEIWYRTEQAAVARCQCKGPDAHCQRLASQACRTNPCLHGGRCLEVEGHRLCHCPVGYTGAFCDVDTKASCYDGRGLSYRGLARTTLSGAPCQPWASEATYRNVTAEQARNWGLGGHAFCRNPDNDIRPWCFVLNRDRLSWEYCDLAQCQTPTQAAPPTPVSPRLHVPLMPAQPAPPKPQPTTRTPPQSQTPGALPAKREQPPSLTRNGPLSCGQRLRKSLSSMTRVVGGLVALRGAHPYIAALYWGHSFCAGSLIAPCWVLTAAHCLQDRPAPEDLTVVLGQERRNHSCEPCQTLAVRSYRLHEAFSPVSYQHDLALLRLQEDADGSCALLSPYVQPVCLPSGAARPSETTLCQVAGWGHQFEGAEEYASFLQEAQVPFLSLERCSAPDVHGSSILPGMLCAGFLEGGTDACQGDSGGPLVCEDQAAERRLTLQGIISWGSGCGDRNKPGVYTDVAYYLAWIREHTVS
Description: (§1) The compound was measured for inhibitory activity against human coagulation factor XII. The essentials:
(§2)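 Enzymes (plasma kallikrein and factor XIIa of human origin) at 0.03–2.3 μM were incubated at 25 °C with inhibitor (1.7–420 μM) in 0.1 M Hepes, 0.01 M CaCl2, pH 7.5, 8–12% Me2SO. Timed aliquots were assayed for residual activity with Z-Arg-SBzl (80–90 μM) plus 4,4'-dithiodipyridine, read at 394 nm. Pseudo-first-order kobs came from ln v0/vt vs time; kobs/[I] typically averaged from duplicate or triplicate runs.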
`CC(C)(C)OC(=O)N[C@@H](Cc1ccccc1)C(=O)N1CCC[C@H]1C(=O)NC(c1ccc(C(=N)N)cc1)P(=O)(Oc1ccccc1)Oc1ccccc1` (some centres undefined): the K obs / 1 came out at 52 M⁻¹ s⁻¹.

In turn, `N=C(N)c1ccc(C(NC(=O)[C@@H]2CCCN2C(=O)OCc2ccccc2)P(=O)(Oc2ccccc2)Oc2ccccc2)cc1` (some centres undefined) showed a K obs / 1 of 2.6 M⁻¹ s⁻¹.

In turn, `N=C(N)c1ccc(C(NC(=O)[C@@H]2CCCN2C(=O)[C@@H](N)Cc2ccccc2)P(=O)(Oc2ccccc2)Oc2ccccc2)cc1` (some centres undefined) registered a K obs / 1 of 2.8 M⁻¹ s⁻¹.

In turn, `N=C(N)c1ccc(C(NC(=O)OCc2ccccc2)P(=O)(Oc2ccccc2)Oc2ccccc2)cc1` (centres undefined) showed a K obs / 1 of 20 M⁻¹ s⁻¹.

The target in a further assay is T3, Coagulation factor XII (Bos taurus) (UniProt P98140).
T3 sequence (whole entry): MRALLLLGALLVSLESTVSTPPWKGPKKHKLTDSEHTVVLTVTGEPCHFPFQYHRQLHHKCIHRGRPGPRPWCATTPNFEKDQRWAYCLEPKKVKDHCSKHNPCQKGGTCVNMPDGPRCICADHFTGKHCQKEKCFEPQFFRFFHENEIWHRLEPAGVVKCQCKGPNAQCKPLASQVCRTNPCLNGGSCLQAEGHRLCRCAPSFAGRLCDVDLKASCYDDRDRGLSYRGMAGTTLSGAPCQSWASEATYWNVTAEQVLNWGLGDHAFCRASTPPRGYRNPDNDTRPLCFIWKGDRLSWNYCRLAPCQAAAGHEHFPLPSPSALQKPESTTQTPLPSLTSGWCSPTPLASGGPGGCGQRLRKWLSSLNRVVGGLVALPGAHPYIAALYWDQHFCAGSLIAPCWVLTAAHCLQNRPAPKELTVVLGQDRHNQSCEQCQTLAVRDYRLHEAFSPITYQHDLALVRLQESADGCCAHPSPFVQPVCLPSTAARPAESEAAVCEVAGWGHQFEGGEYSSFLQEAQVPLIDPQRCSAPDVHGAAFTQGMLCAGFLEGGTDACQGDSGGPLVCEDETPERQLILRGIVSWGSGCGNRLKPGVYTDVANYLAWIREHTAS
The assay is described as §1. The essentials:
as §2
In turn, `N=C(N)c1ccc(C(NC(=O)CNS(=O)(=O)c2ccc3ccccc3c2)P(=O)(Oc2ccccc2)Oc2ccccc2)cc1` (centres undefined) returned a K obs / 1 of 25 M⁻¹ s⁻¹.

The next assay addresses Prothrombin (Bos taurus) (UniProt P00735). The assay can be described thus: (§3) The compound was measured for inhibitory activity against bovine thrombin.
`CC(C)(C)OC(=O)N[C@@H](Cc1ccccc1)C(=O)N1CCC[C@H]1C(=O)NC(c1ccc(C(=N)N)cc1)P(=O)(Oc1ccccc1)Oc1ccccc1` (some centres undefined) returned a K obs / 1 of 12000 M⁻¹ s⁻¹.

`N=C(N)c1ccc(C(NC(=O)[C@@H]2CCCN2C(=O)OCc2ccccc2)P(=O)(Oc2ccccc2)Oc2ccccc2)cc1` (some centres undefined) displayed a K obs / 1 of 70 M⁻¹ s⁻¹.

The compound `N=C(N)c1ccc(C(NC(=O)[C@@H]2CCCN2C(=O)[C@@H](N)Cc2ccccc2)P(=O)(Oc2ccccc2)Oc2ccccc2)cc1` (some centres undefined) showed a K obs / 1 of 730 M⁻¹ s⁻¹.

`N=C(N)c1ccc(C(NC(=O)OCc2ccccc2)P(=O)(Oc2ccccc2)Oc2ccccc2)cc1` (centres undefined) had a K obs / 1 of 170 M⁻¹ s⁻¹.

For another assay, the target named is Prothrombin (Homo sapiens) (UniProt P00734). The assay is described as §3.
Compound `N=C(N)c1ccc(C(NC(=O)CNS(=O)(=O)c2ccc3ccccc3c2)P(=O)(Oc2ccccc2)Oc2ccccc2)cc1` (centres undefined) displayed a K obs / 1 of 170 M⁻¹ s⁻¹.

The next assay deals with Plasma kallikrein (Homo sapiens) (UniProt P03952). The assay can be described thus: The compound was measured for inhibitory activity against human plasma kallikrein. Format: cell-free. The essentials: as §2
Plasma kallikrein (Homo sapiens), sequence (P03952 20-390 limits assumed): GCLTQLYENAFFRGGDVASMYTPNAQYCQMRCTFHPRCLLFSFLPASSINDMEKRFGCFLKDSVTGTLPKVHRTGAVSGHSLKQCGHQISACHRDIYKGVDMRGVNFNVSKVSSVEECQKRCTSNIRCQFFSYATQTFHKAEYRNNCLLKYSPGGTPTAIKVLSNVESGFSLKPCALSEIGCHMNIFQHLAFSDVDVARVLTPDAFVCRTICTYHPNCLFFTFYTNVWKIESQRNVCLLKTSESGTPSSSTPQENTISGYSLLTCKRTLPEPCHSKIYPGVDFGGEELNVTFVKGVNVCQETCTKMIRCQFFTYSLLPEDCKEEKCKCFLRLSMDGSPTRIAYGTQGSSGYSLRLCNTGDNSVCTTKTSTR
Plasma kallikrein (Homo sapiens), sequence (P03952 391-638 limits assumed): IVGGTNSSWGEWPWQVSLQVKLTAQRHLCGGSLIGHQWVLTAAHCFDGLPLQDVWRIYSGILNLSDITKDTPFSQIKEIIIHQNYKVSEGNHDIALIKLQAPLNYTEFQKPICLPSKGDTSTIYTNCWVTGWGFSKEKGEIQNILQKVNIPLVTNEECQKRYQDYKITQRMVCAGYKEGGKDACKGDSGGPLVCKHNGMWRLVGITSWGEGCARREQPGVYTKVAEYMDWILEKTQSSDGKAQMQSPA
As to `CC(C)(C)OC(=O)N[C@@H](Cc1ccccc1)C(=O)N1CCC[C@H]1C(=O)NC(c1ccc(C(=N)N)cc1)P(=O)(Oc1ccccc1)Oc1ccccc1` (some centres undefined), the K obs / 1 came out at 160 M⁻¹ s⁻¹.

Regarding `N=C(N)c1ccc(C(NC(=O)CNS(=O)(=O)c2ccc3ccccc3c2)P(=O)(Oc2ccccc2)Oc2ccccc2)cc1` (centres undefined), the K obs / 1 was determined as 960 M⁻¹ s⁻¹.

Compound `N=C(N)c1ccc(C(NC(=O)[C@@H]2CCCN2C(=O)OCc2ccccc2)P(=O)(Oc2ccccc2)Oc2ccccc2)cc1` (some centres undefined) had a K obs / 1 of 60 M⁻¹ s⁻¹.

As to `N=C(N)c1ccc(C(NC(=O)[C@@H]2CCCN2C(=O)[C@@H](N)Cc2ccccc2)P(=O)(Oc2ccccc2)Oc2ccccc2)cc1` (some centres undefined), the K obs / 1 came to 250 M⁻¹ s⁻¹.

With `N=C(N)c1ccc(C(NC(=O)OCc2ccccc2)P(=O)(Oc2ccccc2)Oc2ccccc2)cc1` (centres undefined), the K obs / 1 came to 18000 M⁻¹ s⁻¹.

In the next assay the target is T1, Serine protease 1 (Bos taurus). The assay can be described thus: The compound was measured for inhibitory activity against bovine trypsin. The essentials: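 Inactivation by incubation: enzyme (0.03–2.3 μM) with inhibitor (1.7–420 μM) added from Me2SO (8–12% final) in 0.1 M Hepes, 0.01 M CaCl2, pH 7.5, 25 °C. Aliquots withdrawn over time; residual activity read with Z-Phe-Gly-Arg-NA (100–120 μM) at 410 nm. kobs from ln v0/vt vs time; kobs/[I] typically averaged from duplicate or triplicate runs.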
`CC(C)(C)OC(=O)N[C@@H](Cc1ccccc1)C(=O)N1CCC[C@H]1C(=O)NC(c1ccc(C(=N)N)cc1)P(=O)(Oc1ccccc1)Oc1ccccc1` (some centres undefined) came in with a K obs / 1 of 2200 M⁻¹ s⁻¹.

`N=C(N)c1ccc(C(NC(=O)CNS(=O)(=O)c2ccc3ccccc3c2)P(=O)(Oc2ccccc2)Oc2ccccc2)cc1` (centres undefined) registered a K obs / 1 of 470 M⁻¹ s⁻¹.

Take `N=C(N)c1ccc(C[C@H](NC(=O)[C@@H]2CCCN2C(=O)[C@@H](N)Cc2ccccc2)P(=O)(Oc2ccccc2)Oc2ccccc2)cc1`: the K obs / 1 stood at 50 M⁻¹ s⁻¹.

In the case of `N=C(N)c1ccc(C[C@H](NC(=O)OCc2ccccc2)P(=O)(Oc2ccccc2)Oc2ccccc2)cc1`, the K obs / 1 came out at 24 M⁻¹ s⁻¹.

As for `N=C(N)c1ccc(C(NC(=O)[C@@H]2CCCN2C(=O)OCc2ccccc2)P(=O)(Oc2ccccc2)Oc2ccccc2)cc1` (some centres undefined), the K obs / 1 was determined as 100 M⁻¹ s⁻¹.

The compound `CC(C)(C)OC(=O)N[C@@H](Cc1ccccc1)C(=O)N1CCC[C@H]1C(=O)N[C@@H](Cc1ccc(C(=N)N)cc1)P(=O)(Oc1ccccc1)Oc1ccccc1` yielded a K obs / 1 of 130 M⁻¹ s⁻¹.

`N=C(N)c1ccc(C(NC(=O)[C@@H]2CCCN2C(=O)[C@@H](N)Cc2ccccc2)P(=O)(Oc2ccccc2)Oc2ccccc2)cc1` (some centres undefined): the K obs / 1 amounted to 110 M⁻¹ s⁻¹.

In the case of `N=C(N)c1ccc(C[C@H](N)P(=O)(Oc2ccccc2)Oc2ccccc2)cc1`, the K obs / 1 came to 32 M⁻¹ s⁻¹.

The target in a further assay is Prothrombin (Homo sapiens) (UniProt P00734). The assay can be described thus: The compound was measured for inhibitory activity against human thrombin. The essentials: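 Human thrombin (0.03–2.3 μM) was incubated at 25 °C with inhibitor (1.7–420 μM) in 0.1 M Hepes, 0.5 M NaCl, pH 7.5, 8–12% Me2SO. Residual activity in withdrawn aliquots was measured with Z-Arg-SBzl (80–90 μM) and 4,4'-dithiodipyridine at 394 nm. kobs from ln v0/vt vs time; kobs/[I] typically averaged from duplicate or triplicate experiments.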
Turning to `CC(C)(C)OC(=O)N[C@@H](Cc1ccccc1)C(=O)N1CCC[C@H]1C(=O)NC(c1ccc(C(=N)N)cc1)P(=O)(Oc1ccccc1)Oc1ccccc1` (some centres undefined), the K obs / 1 came out at 11000 M⁻¹ s⁻¹.

`N=C(N)c1ccc(C[C@H](NC(=O)[C@@H]2CCCN2C(=O)[C@@H](N)Cc2ccccc2)P(=O)(Oc2ccccc2)Oc2ccccc2)cc1` showed a K obs / 1 of 54 M⁻¹ s⁻¹.

In the case of `N=C(N)c1ccc(C[C@H](NC(=O)OCc2ccccc2)P(=O)(Oc2ccccc2)Oc2ccccc2)cc1`, the K obs / 1 was found to be 0.2 M⁻¹ s⁻¹.

For `N=C(N)c1ccc(C(NC(=O)[C@@H]2CCCN2C(=O)OCc2ccccc2)P(=O)(Oc2ccccc2)Oc2ccccc2)cc1` (some centres undefined), the K obs / 1 came out at 20 M⁻¹ s⁻¹.

In turn, `CC(=O)N[C@H](Cc1ccccc1)C(=O)N1CCC[C@H]1C(=O)N[C@@H](CCCN=C(N)N)P(=O)(Oc1ccccc1)Oc1ccccc1` registered a K obs / 1 of 1200 M⁻¹ s⁻¹.

`CC(C)(C)OC(=O)N[C@@H](Cc1ccccc1)C(=O)N1CCC[C@H]1C(=O)N[C@@H](Cc1ccc(C(=N)N)cc1)P(=O)(Oc1ccccc1)Oc1ccccc1` came in with a K obs / 1 of 0.7 M⁻¹ s⁻¹.

Compound `N=C(N)c1ccc(C(NC(=O)[C@@H]2CCCN2C(=O)[C@@H](N)Cc2ccccc2)P(=O)(Oc2ccccc2)Oc2ccccc2)cc1` (some centres undefined) displayed a K obs / 1 of 700 M⁻¹ s⁻¹.

`N=C(N)c1ccc(C[C@H](N)P(=O)(Oc2ccccc2)Oc2ccccc2)cc1` yielded a K obs / 1 of 2.2 M⁻¹ s⁻¹.

The compound `N=C(N)c1ccc(C(NC(=O)OCc2ccccc2)P(=O)(Oc2ccccc2)Oc2ccccc2)cc1` (centres undefined) showed a K obs / 1 of 80 M⁻¹ s⁻¹.

For another assay the target is unchanged. The assay can be described thus: The compound was measured for inhibitory activity against human thrombin; NI=No inhibition. In a few lines: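 Human thrombin (0.03–2.3 µM) was incubated with inhibitor (1.7–420 µM, added in Me2SO, 8–12% final) in 0.1 M Hepes, 0.5 M NaCl, pH 7.5, at 25 °C. Timed aliquots were assayed for residual activity with Z-Arg-SBzl (80–90 µM) plus 4,4'-dithiodipyridine at 394 nm. Pseudo-first-order kobs came from ln v0/vt vs time, and kobs/[I] was typically averaged over duplicate or triplicate experiments.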
On to `CCOP(=O)(OCC)[C@H](Cc1ccc(C(=N)N)cc1)NC(=O)[C@@H]1CCCN1C(=O)OCc1ccccc1`, for which the “K obs / 1” value was “inactive”.
